# Assay results published in ChEMBL document CHEMBL3784970, “Synthesis and molecular docking of N'-arylidene-5-(4-chlorophenyl)-1-(3,4-dichlorophenyl)-4-methyl-1H-pyrazole-3-carbohydrazides as novel hypoglycemic and antioxidant dual agents” (Bioorg Med Chem, 2016).
# The source made the active and inactive calls. The calls are words filed in the database; no cut-off is given here.
# How the values were obtained:
# Rattus norvegicus [1] = assay: Antidiabetic activity in streptozotocin/nicotinamide-induced Wistar rat model of diabetes assessed as plasma glucose reduction at 50 mg/kg, ig measured at 1 to 7 hrs post dose by glucometric analysis; type: functional, organism-based
# [2] = Antioxidant activity assessed as DPPH radical scavenging activity incubated for 20 mins; type: physicochemical
# How it was run: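 DPPH (100 μM in ethanol) was mixed with sample at different concentrations and incubated 20 min at room temperature in the dark, then A517 was read. % scavenging was calculated against a water control. IC was reported as mean ± SEM, n = 3.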
# [3] = Antioxidant activity assessed as DPPH radical scavenging activity at 100 uM incubated for 20 mins; type: physicochemical
# [4] = Antioxidant activity assessed as DPPH radical scavenging activity at 10 uM incubated for 20 mins; type: physicochemical
# [5] = Antioxidant activity assessed as DPPH radical scavenging activity at 1 uM incubated for 20 mins; type: physicochemical
# Rattus norvegicus [6] = assay: Antidiabetic activity in streptozotocin/nicotinamide-induced Wistar rat model of diabetes assessed as plasma glucose variation at 50 mg/kg, ig measured at 7 hrs post dose by glucometric analysis (reference value: -5 +/- 8%); type: functional
# Rattus norvegicus [7] = assay: Antidiabetic activity in streptozotocin/nicotinamide-induced Wistar rat model of diabetes assessed as plasma glucose variation at 50 mg/kg, ig measured at 5 hrs post dose by glucometric analysis (reference value: -2 +/- 6%); type: functional
# Rattus norvegicus [8] = assay: Antidiabetic activity in streptozotocin/nicotinamide-induced Wistar rat model of diabetes assessed as plasma glucose variation at 50 mg/kg, ig measured at 1 hr post dose by glucometric analysis (reference value: 17 +/- 8%); type: functional
# Rattus norvegicus [9] = assay: Antidiabetic activity in streptozotocin/nicotinamide-induced Wistar rat model of diabetes assessed as plasma glucose variation at 50 mg/kg, ig measured at 3 hrs post dose by glucometric analysis (reference value: -13 +/- 10%); type: functional
smiles,measurement,setting,value
COc1cc(/C=N/NC(=O)c2nn(-c3ccc(Cl)c(Cl)c3)c(-c3ccc(Cl)cc3)c2C)ccc1O,Activity,Rattus norvegicus [1],Active
Cc1c(C)c2c(c(C)c1O)CC[C@@](C)(CCC[C@H](C)CCC[C@H](C)CCCC(C)C)O2 [ALPHA-TOCOPHEROL],IC50,[2],10.9 µM
COc1cc(/C=C/C(=O)O)ccc1O [FERULATE],Activity,[3],78.73%
same,IC50,[2],47.7 µM
same,Activity,[4],14.52%
same,Activity,[5],3.06%
COc1ccc(Cl)cc1C(=O)NCCc1ccc(S(=O)(=O)NC(=O)NC2CCCCC2)cc1 [GLYBURIDE],Activity,Rattus norvegicus [6],-31%
same,Activity,Rattus norvegicus [7],-31%
same,Activity,Rattus norvegicus [8],-4%
same,Activity,Rattus norvegicus [9],-31%
O=c1c(O)c(-c2ccc(O)c(O)c2)oc2cc(O)cc(O)c12 [QUERCETIN],IC50,[2],31.7 µM
Cc1c(C(=O)NN2CCCCC2)nn(-c2ccc(Cl)cc2Cl)c1-c1ccc(Cl)cc1 [RIMONABANT],Activity,Rattus norvegicus [6],-39%
same,Activity,Rattus norvegicus [7],-30%
same,Activity,Rattus norvegicus [8],-30%
same,Activity,Rattus norvegicus [9],-21%
COc1cc(/C=C/C(=O)O)cc(OC)c1O [SINAPINATE],Activity,[3],90.61%
same,IC50,[2],35.8 µM
same,Activity,[4],23.29%
same,Activity,[5],2.65%
